According to paper PMC8897028 (Acta Pharmaceutica Sinica. B, 2021):
Positions count from the first letter of the chain named.

Legend:
Type in all cases: cell-based
mTRPV3 H426A = biological target: T1, mTRPV3 H426A (Mus musculus, UniProt Q8K424, H426A); experiment: whole-cell patch-clamp of mTRPV3 H426A mutant in HEK293 cells; details: compound 100 µmol/L; carvacrol 300 μmol/L
T1 sequence (Q8K424 1-791 H426A): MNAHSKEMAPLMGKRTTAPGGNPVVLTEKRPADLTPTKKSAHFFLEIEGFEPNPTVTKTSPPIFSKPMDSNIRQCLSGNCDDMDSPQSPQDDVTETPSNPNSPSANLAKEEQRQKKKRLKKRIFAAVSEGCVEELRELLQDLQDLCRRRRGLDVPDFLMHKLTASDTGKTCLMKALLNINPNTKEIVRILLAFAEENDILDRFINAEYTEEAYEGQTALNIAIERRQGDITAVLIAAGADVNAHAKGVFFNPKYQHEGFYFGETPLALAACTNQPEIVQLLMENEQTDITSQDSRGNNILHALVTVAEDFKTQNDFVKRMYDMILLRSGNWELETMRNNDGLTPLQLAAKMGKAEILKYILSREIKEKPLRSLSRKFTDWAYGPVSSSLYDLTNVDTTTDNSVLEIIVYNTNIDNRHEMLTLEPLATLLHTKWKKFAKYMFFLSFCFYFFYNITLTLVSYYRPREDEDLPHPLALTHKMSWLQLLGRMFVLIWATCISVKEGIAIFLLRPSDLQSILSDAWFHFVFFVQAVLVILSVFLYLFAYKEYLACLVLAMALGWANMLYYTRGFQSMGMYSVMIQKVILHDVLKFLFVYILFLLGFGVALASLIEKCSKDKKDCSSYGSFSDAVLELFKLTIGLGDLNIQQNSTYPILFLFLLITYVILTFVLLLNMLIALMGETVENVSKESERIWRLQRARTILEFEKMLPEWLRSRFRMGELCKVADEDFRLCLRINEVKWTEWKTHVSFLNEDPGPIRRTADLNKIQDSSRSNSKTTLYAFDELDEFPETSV
How it was run: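 The sequence-confirmed site-directed mTRPV3 mutant was transiently expressed in HEK293 cells, and EGFP-positive cells were recorded whole-cell 18 h post-transfection. Cells were held at 0 mV with 500-ms ramps from −100 to +100 mV every 2 s, at 22–24 °C. Compounds were diluted in perfusion solution.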

hTRPV1 = hTRPV1 (Homo sapiens, UniProt Q8NER1); experiment: whole-cell patch-clamp of TRPV1 currents in HEK293 cells; details: compound 50 μmol/L; current induced by capsaicin 1 μmol/L
How it was run: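 Human channel cDNAs were transiently transfected into HEK293 cells with Lipofectamine 2000. EGFP-positive cells were recorded whole-cell 18 h later at 22–24 °C with ~4.0 MΩ fire-polished pipettes. Cells were held at 0 mV with 500-ms ramps from −100 to +100 mV every 2 s. Test compound in perfusion solution was co-applied with agonist, and average current inhibition was summarised; n = 4–6.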

mTRPV3 T636A = biological target: T2, mTRPV3 T636A (Mus musculus, UniProt Q8K424, T636A); experiment: whole-cell patch-clamp of mTRPV3 T636A mutant in HEK293 cells; details: compound 50 μmol/L; 2-APB; compared with WT mTRPV3
T2 sequence (Q8K424 1-791 T636A): T1 sequence (Q8K424 1-791 H426A) with A426H, T636A
How it was run: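 Mouse Trpv3 point mutants were made by site-directed mutagenesis, sequence-verified, and transiently expressed in HEK293 cells alongside wild-type mTRPV3. Whole-cell ramp recordings (−100 to +100 mV, 500 ms, holding 0 mV) were made at 22–24 °C. Currents were activated by 2-APB, and inhibition by 50 μmol/L test compound in the presence of 2-APB was compared with wild type; n = 3–8.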

Sequence of hTRPV1 (Q8NER1 whole entry, the tested form may be a part): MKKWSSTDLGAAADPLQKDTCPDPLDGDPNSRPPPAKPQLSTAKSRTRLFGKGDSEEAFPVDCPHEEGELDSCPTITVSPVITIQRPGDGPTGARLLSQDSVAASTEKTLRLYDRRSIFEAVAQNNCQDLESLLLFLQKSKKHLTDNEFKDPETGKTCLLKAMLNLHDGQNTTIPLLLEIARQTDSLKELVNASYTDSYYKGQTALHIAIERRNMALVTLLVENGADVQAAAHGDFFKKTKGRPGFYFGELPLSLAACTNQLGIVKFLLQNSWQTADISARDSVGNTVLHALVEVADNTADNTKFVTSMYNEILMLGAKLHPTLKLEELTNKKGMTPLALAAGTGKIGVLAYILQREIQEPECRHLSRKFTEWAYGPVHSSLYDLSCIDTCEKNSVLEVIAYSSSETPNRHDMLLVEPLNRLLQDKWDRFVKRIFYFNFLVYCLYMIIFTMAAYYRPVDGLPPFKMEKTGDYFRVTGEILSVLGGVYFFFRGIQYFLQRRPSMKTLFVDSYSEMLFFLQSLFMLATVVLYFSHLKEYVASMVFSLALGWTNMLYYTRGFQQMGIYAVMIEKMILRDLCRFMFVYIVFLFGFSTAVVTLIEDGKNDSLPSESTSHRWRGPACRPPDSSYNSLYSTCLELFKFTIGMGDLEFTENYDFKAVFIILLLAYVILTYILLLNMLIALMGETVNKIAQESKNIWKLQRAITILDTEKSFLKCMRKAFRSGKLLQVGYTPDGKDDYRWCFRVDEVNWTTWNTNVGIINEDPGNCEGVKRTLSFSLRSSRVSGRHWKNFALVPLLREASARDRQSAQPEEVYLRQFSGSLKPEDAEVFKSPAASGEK

Row | Structure (SMILES) | inhibition of carvacrol-mediated H426A mutant currents (mTRPV3 H426A) | inhibition of TRPV1 currents (hTRPV1) | effect of mutation on compound-induced inhibition of mTRPV3 currents (mTRPV3 T636A)
1 | O=C(/C=C/c1ccc(O)c(O)c1)O[C@@H]1[C@H](O)C[C@@](O)(C(=O)O)C[C@H]1OC(=O)/C=C/c1ccc(O)c(O)c1 [IAB, isochlorogenic acid B] | markedly inhibited | no obvious inhibition | markedly reduced
2 | O=C(/C=C/c1ccc(O)c(O)c1)O[C@@H]1C[C@](O)(C(=O)O)C[C@@H](OC(=O)/C=C/c2ccc(O)c(O)c2)[C@H]1O [IAA, isochlorogenic acid A] | markedly inhibited | no obvious inhibition | markedly reduced
